Test results: ChEMBL document CHEMBL1157760, “Design, synthesis and anticancer activities of stilbene-coumarin hybrid compounds: Identification of novel proapoptotic agents” (Bioorg Med Chem, 2010)
Calls of active or inactive are those of the source. The calls are words filed in the database; no cut-off is given here.

What was measured:
NCI-H460 [1] = assay: Antiproliferative activity against human H460 cells after 72 hrs; type: functional, cell-based; details: NCI-H460, 72 h
Summary of the method: (§1)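 Growth inhibition: log-phase tumour cells seeded in duplicate, drug added 24 h after seeding, cells harvested 72 h after exposure and counted with a cell counter. IC50 taken as concentration giving 50% fewer cells than untreated control.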

NCI-H460 [2] = assay: Upregulation of p34CDC2 protein expression in human H460 cells at 1.5 uM after 24 hrs by Western blot analysis; type: functional, cell-based
Summary of the method: (§2)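 After 24 h drug exposure, H460 cells rinsed twice in ice-cold PBS with 0.1 mM sodium orthovanadate and lysed in hot sample buffer. Protein quantified, separated by SDS-PAGE, transferred to nitrocellulose, probed with primary antibodies and HRP secondaries, and detected by enhanced chemiluminescence. Actin served as loading control.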

NCI-H460 [3] = assay: Induction of apoptosis in human H460 cells assessed as CDKp21-p34CDC2 complex formation at 1.5 uM after 24 hrs by immunoprecipitation assay; type: functional, cell-based
Summary of the method: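 H460 cells exposed 24 h at 1.5 µM, lysed in NET buffer (pH 7.4, 0.1% NP40, protease inhibitors) on ice then at 4 °C. Lysate cleared at 10,000g and BCA-quantified. 500 µg immunoprecipitated with anti-cdc2 antibody 2 h at 4 °C, then with protein A-sepharose overnight at 4 °C. Pellets washed, eluted and immunoblotted for p34cdc2 and p21.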

A-431 = assay: Antiproliferative activity against human A431 cells after 72 hrs; type: functional, cell-based; details: A-431, 72 h; summary of the method: as §1
[4] = Antiproliferative activity against human JR8 cells after 72 hrs; type: functional, cell-based; details: JR8, 72 h; summary of the method: as §1
NCI-H460 [5] = assay: Antitumor activity against human H460 cells xenograft model assessed as tumor growth inhibition at 10 to 20 mg/kg, po administered daily; type: functional; details: dose mg/kg 10-20
NCI-H460 [6] = assay: Increase in CDKp21 protein expression in human H460 cells at 1.5 uM after 24 hrs by Western blot analysis; type: functional, cell-based; summary of the method: as §2
NCI-H460 [7] = assay: Induction of apoptosis in human H460 cells assessed as cleavage of PARP at 1.5 uM after 24 hrs by Western blot analysis; type: functional, cell-based; summary of the method: as §2
NCI-H460 [8] = assay: Induction of apoptosis in human H460 cells assessed as cleavage of caspase 3 at 1.5 uM after 24 hrs by Western blot analysis; type: functional, cell-based; summary of the method: as §2
NCI-H460 [9] = assay: Induction of apoptosis in human H460 cells at 0.5 to 1.5 uM after 72 hrs by TUNEL assay; type: functional, cell-based
Summary of the method: (§3)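 H460 cells exposed 72 h to drug. Floating plus adherent cells fixed in 4% paraformaldehyde for 60 min at room temperature, then resuspended in ice-cold PBS. Fluorescein in situ cell-death (TUNEL) kit used and cells read by flow cytometry. Result given as percent TUNEL-positive cells against untreated control.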

NCI-H460 [10] = assay: Upregulation of cyclin B1 protein expression in human H460 cells at 1.5 uM after 24 hrs by Western blot analysis; type: functional, cell-based; summary of the method: as §2
NCI-H460 [11] = assay: Induction of apoptosis in human H460 cells at 10 to 20 uM after 72 hrs by TUNEL assay; type: functional, cell-based; summary of the method: as §3
NCI-H460 [12] = assay: Cell cycle arrest in human H460 cells assessed as accumulation at G2/M phase after 24 hrs by propidium iodide staining-based flow cytometry; type: functional
Summary of the method: (§4)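 H460 cells treated 24 h at 10 and 20 µM (resveratrol), 0.5 and 1.5 µM, or 0.3 and 3 µM, then analysed for cell cycle phase distribution (G1, S, G2/M).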

NCI-H460 [13] = assay: Cell cycle arrest in human H460 cells assessed as accumulation at G2/M phase at 20 uM after 24 hrs by propidium iodide staining-based flow cytometry; type: functional; summary of the method: as §4
NCI-H460 [14] = assay: Induction of apoptosis in human H460 cells at 0.3 to 3 uM after 72 hrs by TUNEL assay; type: functional, cell-based; summary of the method: as §3
NCI-H460 [15] = assay: Upregulation of p34CDC2 protein expression in human H460 cells at 3 uM after 24 hrs by Western blot analysis; type: functional, cell-based; summary of the method: as §2
NCI-H460 [16] = assay: Increase in CDKp21 protein expression in human H460 cells at 3 uM after 24 hrs by Western blot analysis; type: functional, cell-based; summary of the method: as §2
NCI-H460 [17] = assay: Upregulation of cyclin B1 protein expression in human H460 cells at 3 uM after 24 hrs by Western blot analysis; type: functional, cell-based; summary of the method: as §2

`COc1cc(/C=C/c2cc(=O)oc3ccccc23)cc(OC)c1` showed an IC50 (NCI-H460 [1]) of 2.6 µM.

In the case of `COc1cc(/C=C/c2cc(=O)oc3cc(OC)ccc23)cc(OC)c1`, the IC50 (NCI-H460 [1]) is reported as 0.45 µM, the Activity (NCI-H460 [2]) is reported as “Active” and the Activity (NCI-H460 [3]) is reported as “Active”. For the same compound, the IC50 (A-431) was 3.44 µM, the IC50 [4] was 3.2 µM and the “inhibition (INH)” value (NCI-H460 [5]) was 50%. For the same compound, the Activity (NCI-H460 [6]) was “Active”, the Activity (NCI-H460 [7]) was “Active” and the Activity (NCI-H460 [8]) was “Active”. The Activity (NCI-H460 [9]) was “Active” and the Activity (NCI-H460 [10]) was “Active”.

In the case of `COc1ccc2c(/C=C/c3ccc(OC)c(OC)c3OC)cc(=O)oc2c1`, the IC50 (NCI-H460 [1]) is reported as > 50 µM.

With `COc1cc(/C=C/c2cc3ccc(OC)cc3oc2=O)cc(OC)c1` the IC50 (NCI-H460 [1]) was > 10 µM.

In the case of `COc1ccc2c(/C=C/c3ccc(OCC=C(C)C)cc3)cc(=O)oc2c1`, the IC50 (NCI-H460 [1]) is reported as > 50 µM.

With `COc1ccc2c(/C=C/c3cc(OC)c(OC)c(OC)c3)cc(=O)oc2c1` the IC50 (NCI-H460 [1]) was > 100 µM.

For `O=c1cc(/C=C/c2cc(O)cc(O)c2)c2ccc(O)cc2o1`, the IC50 (NCI-H460 [1]) was 27 µM.

In the case of `COc1cccc(/C=C/c2cc(=O)oc3cc(OC)ccc23)c1`, the IC50 (NCI-H460 [1]) is reported as 12.9 µM.

In the case of `COc1cc(/C=C/c2cc(=O)oc3ccc(OC)cc23)cc(OC)c1`, the IC50 (NCI-H460 [1]) is reported as 11 µM.

In the case of `Oc1ccc(/C=C/c2cc(O)cc(O)c2)cc1` [RESVERATROL], the IC50 (NCI-H460 [1]) is reported as 12.9 µM, the Activity (NCI-H460 [11]) is reported as “inactive” and the Activity (NCI-H460 [12]) is reported as “Dose-dependent effect”. The Activity (NCI-H460 [13]) was “Active”.

In the case of `COc1ccc2c(/C=C/c3cc(C)cc(C)c3)cc(=O)oc2c1`, the IC50 (NCI-H460 [1]) is reported as 0.29 µM, the Activity (NCI-H460 [14]) is reported as “Active” and the IC50 (A-431) is reported as 3.5 µM. For the same compound, the IC50 [4] was 3.5 µM, the Activity (NCI-H460 [15]) was “Active” and the Activity (NCI-H460 [16]) was “Active”. The Activity (NCI-H460 [17]) was “Active”.
